The values below come from ChEMBL document CHEMBL1150625, “New terpenoid constituents from Eunicea pinta” (J Nat Prod, 2002).

In general, IC50 refers to the concentration that gives 50% inhibition. Read a low IC50 as greater potency in that assay. One may read the inhibition as how much of the control response was suppressed.

The test system of test [1] is TK-10. As to the kind of experiment: Cytotoxicity against human TK10 cells. It counts as functional, cell-based. The gist of the method:
(§1)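 Tested in vitro in the NCI 60 human tumour cell-line panel, with the screen run at the National Cancer Institute. Growth inhibition was read for each line and reported as IC50 in µg/mL.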

Test [2] has as its system NCI-H322M. As to the kind of experiment: Cytotoxicity against human NCI-H322M cells. It is filed as functional, cell-based. The gist of the method:
as §1

The subject of test [3] is Mycobacterium tuberculosis. Put plainly: Antitubercular activity against Mycobacterium tuberculosis H37Rv assessed as inhibition of microbial growth at 6.25 ug/mL. It is filed as functional.
For test [4], the system named is SR. Put plainly: Cytotoxicity against human SR cells. It is filed as functional, cell-based. Summed up: as §1
The subject of test [5] is MOLT-4. As to the kind of experiment: Cytotoxicity against human MOLT4 cells. It is filed as functional, cell-based. Summed up:
as §1

The subject of test [6] is ACHN. As to the kind of experiment: Cytotoxicity against human ACHN cells. It counts as functional, cell-based. Summed up:
as §1

Test [7] concerns CAKI-1. As to the kind of experiment: Cytotoxicity against human Caki1 cells. It counts as functional, cell-based. Summed up:
as §1

For test [8], the system named is A498. As to the kind of experiment: Cytotoxicity against human A498 cells. It counts as functional, cell-based. The gist of the method: as §1

≈ marks a conversion by molar mass, not a printed value. Calls of active or inactive are those of the source. The rule behind the calls is not given here.

For `C=C1C(=O)O[C@H]2C(=O)[C@H](C)CCC/C(C)=C/CC[C@@]3(C)O[C@@H]3C[C@@H]12`, the IC50 in test [1] was found to be 0.13 µg/mL (≈ 0.391 µM); in test [2], 0.9 µg/mL (≈ 2.71 µM).

Take `C=C1C(=O)OC2C(=O)[C@H](C)CCC/C(C)=C/CC[C@@]3(C)O[C@@H]3C[C@@H]12` (stereo not given in full): in test [3], the inhibition result is “inactive”.

Take `C=C1C(=O)O[C@H]2C(=O)[C@H](C)CCC[C@](C)(OO)/C=C/C[C@@]3(C)O[C@@H]3C[C@@H]12` [UPROLIDE H]: in test [3], the inhibition entry is “inactive”. In addition, the half-inhibitory concentration (IC50) worked out at 0.07 µg/mL (≈ 0.192 µM) in test [4] and 0.01 µg/mL (≈ 0.0274 µM) in test [5].

Take `C=C[C@H]1CC[C@H]2[C@@H]3CC=C4C[C@@H](O[C@@H]5OC[C@@H](O)[C@H](O)[C@H]5O)CC[C@]4(C)[C@H]3CC[C@]12C`: the results for the half-inhibitory concentration (IC50) in test [6], in test [7] and in test [8] were 2.8 µg/mL (≈ 6.47 µM), 6.6 µg/mL (≈ 15.3 µM) and 4.2 µg/mL (≈ 9.71 µM), respectively. Further, the inhibition at 6.25 µg/mL in test [3] is 52%.
